Experimental data from ChEMBL document CHEMBL1154723, “Identification and characterisation of new inhibitors for the human hematopoietic prostaglandin D2 synthase” (Eur J Med Chem, 2010).

What was measured:
[1] = molecular target: T1, Hematopoietic prostaglandin D synthase (Homo sapiens, UniProt O60760); experiment: Inhibition of human H-PGDS expressed in Escherichia coli BL21 assessed as rate of glutathione-chloro-dinitro benzene conjugation at 50 uM
Outline: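 GSH–CDNB conjugation by E. coli BL21 DE3-expressed, GSH-affinity purified human H-PGDS (2.5 ng/ml). Buffer was 0.1 M Tris HCl pH 8.0 with 2 mM MgCl2, 1 mM CDNB, 2 mM GSH and 10% ethanol. Read at A340 nm over 10 min at 25 C. Percent inhibition at 50 uM inhibitor, mean ± SD of triplicates.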

[2] = molecular target: T1, Hematopoietic prostaglandin D synthase; experiment: Inhibition of human H-PGDS expressed in Escherichia coli BL21 assessed as rate of glutathione-chloro-dinitro benzene conjugation
Outline: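 Recombinant human H-PGDS from E. coli BL21 DE3 (pET17b, uninduced), GSH-affinity purified. Reaction: 0.1 M Tris HCl pH 8.0, 2 mM MgCl2, 1 mM CDNB, 2 mM GSH, 2.5 ng/ml enzyme, 10% (v/v) ethanol. Conjugate formation followed at A340 nm over 10 min, 25 C. Eight inhibitor concentrations bracketing IC50, background-corrected for solvent. Nonlinear regression, triplicates, mean ± SEM.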

T1 sequence (O60760 whole entry): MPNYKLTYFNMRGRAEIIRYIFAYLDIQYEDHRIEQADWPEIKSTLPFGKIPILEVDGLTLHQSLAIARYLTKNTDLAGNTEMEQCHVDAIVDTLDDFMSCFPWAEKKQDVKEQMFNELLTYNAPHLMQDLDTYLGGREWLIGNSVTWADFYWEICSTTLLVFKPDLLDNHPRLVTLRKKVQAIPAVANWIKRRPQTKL

SMILES	inhibition [1]	IC50 [2]
O=C(O)COc1ccc(C(=O)c2cccs2)c(Cl)c1Cl	0%	–
O=C(c1ccccc1)c1cccs1	78.2%	9.2 µM
Nc1c(S(=O)(=O)O)cc(Nc2ccc(Nc3nc(Cl)nc(Nc4ccccc4S(=O)(=O)O)n3)c(S(=O)(=O)O)c2)c2c1C(=O)c1ccccc1C2=O [CIBACRON BLUE]	100%	0.2 µM
O=C(O)c1ccc2ccccc2c1Br	5.1%	–
COc1ccc(C(=O)c2cccs2)cc1	41.8%	105 µM
O=C(O)c1cc(/N=N/c2ccc(S(=O)(=O)Nc3ccccn3)cc2)ccc1O	0%	–
O=C(O)CCCCCC[C@H]1C(=O)NC(=O)N1CCC(O)C1CCCCC1 (stereo not given in full)	17%	–
Cc1cc(CC(=O)O)n(C)c1C(=O)c1ccc(Cl)cc1	0%	–
c1ccc(C(OC2CCN(CCCc3nnn[nH]3)CC2)c2ccccc2)cc1	100%	1.8 µM
COC(=O)Nc1nc2ccc([S+]([O-])c3ccccc3)cc2[nH]1 (stereo not given) [OXFENDAZOLE]	–	> 300 µM
C=C(CC)C(=O)c1ccc(OCC(=O)O)c(Cl)c1Cl [ETHACRYNIC ACID]	25.3%	122 µM
O=C(O)Cc1ccccc1Nc1c(Cl)cccc1Cl	0%	–
O=C1OC(c2ccc(O)c(S(=O)(=O)O)c2)(c2ccc(O)c(S(=O)(=O)O)c2)c2c(Br)c(Br)c(Br)c(Br)c21 [SULFOBROMOPHTHALEIN]	66.9%	27 µM
O=C(Nc1ccccc1)Nc1cccc(C(=O)O)c1	8.6%	–
COc1ccc2c(c1)c(CC(=O)O)c(C)n2C(=O)c1ccc(Cl)cc1	0%	–
COC(=O)Nc1nc2cc(C(=O)c3cccs3)ccc2[nH]1	42.6%	–
O=C(O)CCn1c2c(c3ccccc31)C[C@H](NS(=O)(=O)c1ccc(F)cc1)CC2	0%	–
COC(=O)Nc1nc2cc([S+]([O-])c3ccccc3)ccc2[nH]1 (stereo not given)	0%	–
CC1(C)Cc2c(-c3ccccc3)c(-c3ccc(Cl)cc3)c(CC(=O)O)n2C1	0%	–
